According to ChEMBL document CHEMBL4513216, “Probing the Open Global Health Chemical Diversity Library for Multistage-Active Starting Points for Next-Generation Antimalarials” (ACS Infect Dis, 2020):

assay: Toxicity liver stage against HepG2, at 10uM; format: cell-based; set-up: test concentration 10 uM, cell line HepG2-A16-CD81EGFP; conditions: human, HepG2-A16-CD81EGFP cells; read-out: INHIBITION
In short: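 Uninfected HepG2-A16-CD81EGFP cells, 3 × 10^3 per well, 1536-well, plated on prespotted compound at 10 μM final, parasite-free screening media added to match infected plates; puromycin 10 μM positive, DMSO 0.5% negative; run in parallel with 48 h PbLuc assay at 37 °C, 5% CO2; viability by CellTiter-Glo luminescence, normalized to controls.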

| Compound | cytotoxicity at 10 µM [%] |
| --- | --- |
| O[C@@H]1CCN(CC2CCOC2)[C@H]1Cc1cccnc1 (stereo not given in full) | -8.56 |
| CN(C)C(=O)Cn1ccc2cc(NC(=O)N3CCOCC3)ccc21 | 6.35 |
| COCCNC(=O)[C@H]1C[C@@H]2CCN(c3nncs3)C[C@H]2O1 | -2.12 |
| O=C(NC1CCC1)c1cccc(S(=O)(=O)NCc2nc(C3CC3)no2)c1 | -0.0264 |
| Cc1ccccc1CC(=O)N(C)C1CCN(c2ccccn2)CC1 | -2.74 |
| CS(=O)(=O)NCC1OCCc2cn(CC3CC3)nc21 (stereo not given) | 8.19 |
| CN1CCN(Cc2cccnc2)C(=O)C12CCN(Cc1ccco1)CC2 | -4.34 |
| C[C@@H]1CN(Cc2cc(C3CCCCC3)no2)CC[C@]1(C)O | -13.2 |
| CN(C)C(=O)CN1CCC2(COCc3cnc(N4CCOCC4)nc32)C1 (stereo not given) | -70.5 |
| Cc1cc(C(=O)NCC2SCCc3ccccc32)no1 (stereo not given) | 3.41 |
| CCc1cnc(N2CC[C@@H]3CN(CCC(C)C)S(=O)(=O)[C@@H]3CC2)nc1 | 2.38 |
| O=C(NC1CC1)N1CCc2ccc(=O)n(Cc3ccncc3)c2CC1 | -0.972 |
| NC(=O)CN1CCCC1c1ccccc1Br (stereo not given) | 4.01 |
| CC(=O)N1C[C@@H](c2ccsc2)[C@@H]2CN(Cc3cccc(Cl)c3)CC[C@@H]21 | 13.1 |
| CCC(C)NC(=O)CN1CCC2(CC1)OCCO2 (stereo not given) | -4.92 |
| CC(C)(C)c1nc(CN(CCC2CCCCC2)CC(N)=O)no1 | -3.08 |
| O=C(O)c1nnn(Cc2ccc(F)cc2)c1-c1cccnc1 | -6.21 |
| Cc1nnc(C2CCN(C(=O)c3ccc(-n4cccc4)cc3)CC2)s1 | 6.4 |
| CC(O)CNc1nc(-c2cccnc2)nc2c1CCC2 (stereo not given) | 9.8 |
| COc1ccc2c(c1)NC(C1CCNCC1)NS2(=O)=O (stereo not given) | -2.86 |
| CC(C)c1nsc(N2CCS(=O)(=O)CC2)n1 | -2.41 |
| O=S(=O)(c1ccccc1)N1CCOCC(Cc2cccnc2)C1 (stereo not given) | 0.812 |

| Compound | cytotoxicity at 10 µM [%] |
| --- | --- |
| COCCN(C)C(=O)c1nc2c(s1)CCCN2c1ccc(C)nn1 | -2.4 |
| Cc1ccccc1C(=O)N1CC[C@H](O)[C@@H](N2CCOCC2)CC1 | 5.32 |
| Cc1nc(C)c(CC(=O)Nc2ncc(C)s2)c(=O)[nH]1 | -5.49 |
| C=C(C)CNC(=O)C1CCC(=O)N(C2CCCC2)C1 (stereo not given) | -3.4 |
| O=C(Cc1ccccc1Cl)N1CCCC(n2cncn2)C1 (stereo not given) | -11.1 |
| CN(C)c1cc(C2CCN(C(=O)c3cnn(C)c3)CC2)ccn1 | 0.075 |
| CC(=O)c1ccc(N2CCCC(CO)(CCc3ccccc3)C2)nc1 (stereo not given) | 1.2 |
| CC(C)N(C)C[C@H]1C[C@@H]2CN(Cc3ccco3)C[C@@H]2O1 | -4.22 |
| Clc1ccc(C2(NCc3noc(C4CC4)n3)CCOCC2)cc1 | -3.1 |
| COc1cc(N2CCCC(c3nccn3Cc3ccncc3)C2)ncn1 (stereo not given) | -6.82 |
| O=C(c1cc(-c2cccs2)nc2ccccc12)N1CCN(CCO)CC1 | -53.2 |
| CC(=O)N(C)CC(=O)NC(C)c1ccc(OCCC(C)C)cc1 (stereo not given) | 8.59 |
| O=C(NCCn1ccc(-c2ccncc2)n1)c1ccc2c(c1)OCO2 | 6.03 |
| NC(=O)c1cc2c(nc1Oc1cccc(CN3CCCC3)c1F)CCC2 | -1.47 |
| Cn1cnc2c1C(COCc1cccnc1)N(Cc1nccs1)CC2 (stereo not given) | 10.5 |
| CCCN(CCC)c1ncc(S(=O)(=O)c2cccc(C)c2)c(N)n1 | 11 |
| COc1ccc2c(c1)OCC(Cc1ccc(N)cn1)C2 (stereo not given) | -1.91 |
| CC(C)OCCN(C)CC(c1cccs1)N1CCOCC1 (stereo not given) | -4.34 |
| Cc1ccc(NC(=O)Cn2ccc3c(=O)n(C)ccc32)cc1F | -2.74 |
| Cc1cnc(C(=O)N2CCC3(CCCN(c4nncs4)C3)C2)cn1 (stereo not given) | -103 |
| CN(CC1(CO)CCCC1)[C@@H]1c2ccccc2C2(CCNCC2)[C@H]1O | 1.44 |
| COC(=O)CCCNC(=O)c1cc(COc2cncc(Cl)c2)on1 | 8.23 |

| Compound | cytotoxicity at 10 µM [%] |
| --- | --- |
| CC(=O)NCC1CCN(CC2CCOc3ccccc3C2)CC1 (stereo not given) | 10.3 |
| Fc1ccc(CN2CCCC(c3cc4ncccc4[nH]3)C2)cc1 (stereo not given) | -1.87 |
| Cc1ccsc1CN1C[C@@H]2COC[C@]2(COCC(=O)N(C)C)C1 | -4.55 |
| CC(=O)N1C[C@H]2CN(CC3CC3)C(=O)[C@H]2C1 | 6.32 |
| Cc1cc(C)nc(N2CCC(c3noc(C)n3)CC2)n1 | -9.08 |
| Cc1nnc(CN(Cc2ccccc2Br)C2CC2)o1 | 5.2 |
| COCc1nc(N(C)C/C=C/c2ccccc2)c2cnn(C)c2n1 | -2.21 |
| OC(CNCCn1cccn1)COc1ccc2ccccc2c1 (stereo not given) | -26.4 |
| CCn1ccnc1CN(C)C1CCCN(CCCc2ccccc2)C1 (stereo not given) | 7.35 |
| CC1(c2ccccc2)CCC(=O)N(CC2(N3CCOCC3)CCCC2)C1 (stereo not given) | 8.8 |
| Cc1nn(C)cc1Cn1c(=O)ccc2ccccc21 | -12.5 |
| Cc1cc(CN2C[C@@H]3COC[C@@H](C(=O)N4CCCCO4)[C@@H]3C2)no1 | -80.6 |
| CCNC(=O)N1CC2=CC(C)(C)COc3ccc(OC)c(c32)C1 | 8.47 |
| COC(=O)c1ccc(C2CC(=O)Nc3c2cnn3C)cc1 (stereo not given) | -2.56 |
| Cc1cccc(C2(CNC(=O)C(C)NC(N)=O)CCCC2)c1 (stereo not given) | 7.19 |
| CC(C)c1nncn1CCNC(=O)c1ccc(Cl)cc1O | -5.01 |
| O=C(NCCN1CCCC1)c1nc2c(o1)CN(C(=O)c1cccnc1)C2 | -1.08 |
| O=C1COc2ccc(C(=O)NS(=O)(=O)c3ccccc3Cl)cc2N1 | -7.03 |
| CCc1noc(C)c1-c1nc(Cc2cccs2)nn1C1CCN(C)CC1 | -17.3 |
| Cc1cnc2c(C(=O)N3CCCC(OCc4ccccn4)C3)cnn2c1 (stereo not given) | -5.2 |
| Cc1ccc(C)c(NC(=O)N(C)Cc2cnn(C)c2)c1 | -3.02 |
| Cc1c(NC(=O)c2cnc[nH]2)cccc1C(=O)NC(C)(C)C | -6.46 |

| Compound | cytotoxicity at 10 µM [%] |
| --- | --- |
| COc1ccc(F)c(CN2CCCC(c3cc(O)nc(C)n3)C2)c1 (stereo not given) | 7.3 |
| CN(CCC1CCOCC1)[C@@H]1c2ccccc2C2(CCNCC2)[C@H]1O | -3.23 |
| CN(C)C(=O)N1C[C@H]2CC[C@@H](C1)N(Cc1nnc(-c3ccccc3)o1)C2 | 4.6 |
| CN(Cc1ccco1)C(=O)c1cccc(N2CCCC2=O)c1 | -4.5 |
| O=C(Cc1ccsc1)N1CCC(c2noc(-c3ccncc3)n2)CC1 | -22.1 |
| COc1ccc(NC(=O)N2CCOCC(CN(C)C)C2)c(C)c1 (stereo not given) | 0.124 |
| N#Cc1cccc(CN2C(=O)c3ccccc3CS2(=O)=O)c1 | -2.14 |
| CCCNC(=O)Nc1ccn(CCCOC)n1 | -2.11 |
| Cc1nc(S(=O)(=O)N2CCC3(CCCCC3)C2)cn1C | -4.2 |
| COCCc1nnc(NC(=O)CSCc2ccccc2)o1 | -3.75 |
| Cc1cc(C)c2nc(C3CC3)cc(C(=O)N3CCCC3C(N)=O)c2c1 (stereo not given) | -1.11 |
| Cc1nc2ccccc2nc1NCc1nnc2n1CCC2 | -1.8 |
| COc1cccc2c1OCC(NCc1cnn(-c3ccccc3F)c1)C2 (stereo not given) | 1.68 |
| CN(C)C(=O)Cn1cnc2c(Br)cccc2c1=O | -8.97 |
| CCN(CCO)C[C@@H]1CN(C(=O)c2sc3ccccc3c2C)C[C@@H]1CO | -10.6 |
| CC(C)Nc1cc(N2CCN(Cc3ccccc3)C(CCO)C2)ncn1 (stereo not given) | 7.9 |
| CS(=O)(=O)CCCN1CCSCC1c1ccc(Cl)cc1 (stereo not given) | -14.5 |
| Cc1cccc(C(=O)N(CC(=O)O)CC(C)C)c1 | -14.3 |
| COc1ccc2c(ccn2CC(=O)NC[C@@H]2CCCN3CCCC[C@H]23)c1 | -4.56 |
| Cc1nn(C)c(C)c1C1CCCN1C(=O)c1nccnc1N (stereo not given) | -3.08 |
| CC1(c2cc[nH]n2)CCN(C(=O)c2ccc(Cl)cc2)CC1 | 0.812 |
| CCN(Cc1noc(CC(C)C)n1)Cc1ccccc1C(=O)O | -51.6 |

| Compound | cytotoxicity at 10 µM [%] |
| --- | --- |
| O=C(C(CNCc1ccsc1)c1ccccc1)N1CCOCC1 (stereo not given) | -7.32 |
| CCN1CC(C(=O)NCCn2cccc2)CCC1=O (stereo not given) | -1.64 |
| CC(C(=O)N1CCN(c2cnccn2)CC1)n1cncn1 (stereo not given) | 8.37 |
| c1ccc(COC[C@]23COC[C@H]2CN(c2ncccn2)C3)nc1 | 2.14 |
| Cn1ccnc1CN1C(=O)CO[C@H]2CN(Cc3ccccc3O)C[C@H]21 | 4.22 |
| Cc1cc(C(F)F)nn1CC(=O)NCc1nccn1C | -2.17 |
| COc1cc(/C=C/c2ncc(C(=O)O)s2)cc(OC)c1 | -3.86 |
| Cc1nn(CC(=O)N2CCN(c3ncccn3)CC2)c(C)c1Cl | 0.215 |
| O=C(c1cnc2ccc(F)cc2c1NCc1ccco1)N1CCCCC1 | 9.34 |
| O=C(C1CCOCC1)N1C[C@@H](F)[C@@H](OCc2nc3cc(F)ccc3[nH]2)C1 | -9.9 |
| CC(C)CC(=O)N1CC[C@H]2N(C)CC[C@@]2(C(=O)Nc2cccnc2)CC1 | -96.9 |
| O=C1COc2ccc(S(=O)(=O)NCCC3=CCCCC3)cc2N1 | 5.42 |
| O=c1[nH]nc2c(S(=O)(=O)N3CCCC3)cccn12 | -4.52 |
| COc1ccc(-c2nc(CN3CCc4cncnc4C3)no2)cc1 | -3.92 |
| Cc1cccc(C(C(=O)N2CC(Oc3ccccc3F)C2)N(C)C)c1 (stereo not given) | -0.572 |
| Cn1cc(CN2CCC[C@]3(C[C@@H](Oc4ncccc4F)CO3)C2)cn1 | 9.66 |
| COc1ccc(C)cc1NC(=O)Nc1cnc(O)nc1O | -3.79 |
| CCO[C@H]1CO[C@@]2(CCCN(S(=O)(=O)c3ccccc3)C2)C1 | 4.42 |
| O=C1C(Nc2ccc3nccnc3n2)CCN1c1ccccc1F (stereo not given) | -10 |
| CN(C)S(=O)(=O)N1CCC2(COCc3cnc(-c4cccnc4)nc32)C1 (stereo not given) | -115 |
| Cc1nnc([C@]23COC[C@H]2CN(Cc2nccs2)C3)o1 | 0.872 |
| O=C(Nc1ccc2c(c1)OCCO2)N1CCCC1c1ccco1 (stereo not given) | 8.2 |
